HDAC3 inhib: inhibitors of human histone deacetylase 3; recombinant HDAC3, fluorogenic peptide/trypsin coupled, fluorescence; inhibition, % at 8.3 µM; 0.15% of 320,000 active; AID 2718; in the data active = inhibition above about 26%, passing the limit was not always enough
T cell HTS: modulates CD8 T cell binding to vesicles; 2C CD8+ T cell-vesicle binding, flow cytometry; hits give low values; response (vesicle binding), % at 7 µM; 0.068% of 330,000 active;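 active = response, share of CD8 T cells binding vesicles, and their 90th percentile fluorescence all below set limits, cut at about 80% in these data, passing the limit was not always enough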;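 note: values below 100% mean blocked vesicle binding to the CD8+ T cells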
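Incubation: binding step 1.5 h, 37 °C, antibody labelling 20 min, ice; system: murine 2C transgenic CD8+ T lymphocytes; technique: cytometric PE anti-B7-1 and Alexa647 anti-CD8 signals after 1% paraformaldehyde fixation; also added: QL9-charged Drosophila Ld/ICAM-1/B7-1 vesicles; control set: naked versus QL9-loaded vesicles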
GASC-1 inh: inhibitors of human GASC-1 (JMJD2C) demethylase | AID 2099 | GST-JMJD2C(1-420) H3K9me3 demethylation, DELFIA europium | 0.069% of 330,000 active | Q9H3R0 | inhibition, % at 2.35 µM;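 active = more than half of a compound's replicate wells show inhibition beyond 50%, single wells judged on their own value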;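 note: signal counts dimethyl H3K9 product captured on neutravidin plate; 0% = median of DMSO wells and 100% = 0.3 times that DMSO median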
LANA-H2B inh: blocks KSHV LANA binding to histone H2A/H2B; Q9QR71; cell-free LANA-H2A/H2B peptide, fluorescence polarization; inhibition, % (test concentration not listed); 0.6% of 320,000 active; AID 2629; in the data active = inhibition mostly above about 10%, no sharp cut-off; inactive = mostly below about 6.7%
Target sequence (Q9QR71 whole entry, looked up): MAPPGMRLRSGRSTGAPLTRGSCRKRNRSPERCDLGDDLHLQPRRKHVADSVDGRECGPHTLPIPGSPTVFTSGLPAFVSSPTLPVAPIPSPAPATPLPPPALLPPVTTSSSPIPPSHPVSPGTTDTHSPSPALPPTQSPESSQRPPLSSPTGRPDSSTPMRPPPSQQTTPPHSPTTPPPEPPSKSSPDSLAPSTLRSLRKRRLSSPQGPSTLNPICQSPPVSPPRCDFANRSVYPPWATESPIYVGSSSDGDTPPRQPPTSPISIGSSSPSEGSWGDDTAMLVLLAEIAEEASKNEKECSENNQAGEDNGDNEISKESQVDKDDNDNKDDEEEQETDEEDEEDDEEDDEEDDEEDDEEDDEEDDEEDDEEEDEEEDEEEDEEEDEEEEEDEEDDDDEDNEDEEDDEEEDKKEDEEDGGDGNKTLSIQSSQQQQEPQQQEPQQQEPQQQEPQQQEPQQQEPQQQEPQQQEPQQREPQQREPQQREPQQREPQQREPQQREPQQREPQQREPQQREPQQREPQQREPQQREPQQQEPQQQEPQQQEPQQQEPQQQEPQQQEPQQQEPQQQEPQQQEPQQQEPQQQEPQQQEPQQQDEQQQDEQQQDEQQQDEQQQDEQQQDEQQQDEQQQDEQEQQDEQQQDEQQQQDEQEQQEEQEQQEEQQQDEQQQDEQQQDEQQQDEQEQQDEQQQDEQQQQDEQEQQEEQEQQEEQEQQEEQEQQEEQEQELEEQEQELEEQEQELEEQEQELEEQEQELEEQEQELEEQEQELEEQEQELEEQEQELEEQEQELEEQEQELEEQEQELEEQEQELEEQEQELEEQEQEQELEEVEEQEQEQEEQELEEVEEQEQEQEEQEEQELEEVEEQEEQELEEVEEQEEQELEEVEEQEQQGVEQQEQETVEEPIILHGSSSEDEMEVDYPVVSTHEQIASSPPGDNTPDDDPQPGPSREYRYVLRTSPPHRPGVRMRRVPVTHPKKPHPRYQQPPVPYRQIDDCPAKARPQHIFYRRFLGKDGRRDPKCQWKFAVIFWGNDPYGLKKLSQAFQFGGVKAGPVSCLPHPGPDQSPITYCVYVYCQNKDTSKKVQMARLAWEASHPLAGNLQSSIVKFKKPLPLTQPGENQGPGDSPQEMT
DSG3 Ab inh: blocks pemphigus antibody binding to human desmoglein-3 | 0.48% of 310,000 active | binding (percent of control), % at 10 µM | DSG3-coupled beads, scFv-anti-DSG3-GFP binding, flow cytometry; hits give low values | P32926;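 active = binding more than 3 SD below its plate's average and above zero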;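 note: hits lower antibody fragment binding to DSG3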
Arr AP2 block: inhibitors of human beta-arrestin and AP2 interaction; FITC-arrestin peptide / GST-AP2 beads, flow cytometry; AP2 beta2 appendage carries R879A mutation; inhibition, % at 10 µM; 0.31% of 340,000 active;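 active = inhibition above a set limit, near 3 SD of compounds lacking own fluorescence, cut at about 54% in these data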;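 note: plate controls were DMSO wells for no effect and 5 µM unlabelled arrestin peptide for full effect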
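System: GST-AP2 R879A glutathione beads | Also added: FITC-arrestin peptide, 50 nM | Times: 12 min plus 1 h, RT | Signal: Bead flow cytometry, FITC channel | Buffer or medium: PBS with 0.05% Tween 20 and 0.1% BSA | Read-out basis: Percent drop in bead-associated FITC signal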
Active calls of the source: *; i = inactive; . = no result shown; + = active, no number. Only some compounds are listed: those with a hit (about 1.6% of all), similar ones and a draw of the others.

SMILES | HDAC3 inhib | T cell HTS | GASC-1 inh | LANA-H2B inh | DSG3 Ab inh | Arr AP2 block
O=C(Nc1cc(C(=O)N2CCCC2)ccc1N1CCCC1)c1ccccc1F | -2 | 285 | -1 | -2 | 99 | -5
O=[N+]([O-])c1ccc(N/N=C/c2ccc[nH]2)cc1 | 18 | 466 | 1 | + | 127 | 16
Cc1nc2cc(NC(=O)c3cccc(S(C)(=O)=O)c3)ccc2o1 | 2 | 163 | 18 | -1 | . | 25
C[C@H](CO)N1C[C@H](C)[C@@H](CN(C)S(=O)(=O)c2cccc(C#N)c2)OCc2cn(nn2)CCCC1=O | . | . | . | . | 106 | .
COc1ccc(C2=NN3C(=O)c4c(ccc(OC)c4OC)C3C2)cc1 (stereo not drawn) | -2 | 428 | 1 | 38* | 106 | 26
CC[C@@]1(C(=O)OC)N[C@H](CN(C)C(=O)C2CCCCC2)[C@@H]2C(=O)N(C)C(=O)[C@@H]21 | 2 | 164 | 7 | + | 98 | 10
NC(=O)NN=C1CCN2CCCc3cccc1c32 | . | . | . | . | 106 | .
CCCCCC(=O)N(O)C1CC(=O)N(c2ccccc2)C1=O (stereo not drawn) | 75* | 185 | 2 | -3 | 96 | 5
COc1ccccc1CCn1c(N)cc(=O)[nH]c1=O | 2 | 654 | -17 | -2 | 89 | 4
COc1ccc(S(=O)(=O)NCC(c2cccnc2)N2CCN(Cc3ccccc3)CC2)cc1 (stereo not drawn) | 2 | 286 | 6 | 4 | 107 | -11
N#Cc1nc(-c2cccc(Cl)c2)oc1N1CCC(C(N)=O)CC1 | -175 | 95 | -10 | 6 | 104 | -3
C[C@H]1C[C@H]2[C@@H]3CCC4=CC(=O)C=C[C@]4(C)[C@@]3(Cl)[C@@H](O)C[C@]2(C)[C@@]1(O)C(=O)CO | -4 | 549 | -13 | 0 | -13* | 2
COC(=O)[C@]1(C)N[C@H](CN(C)C(=O)NC(C)C)[C@@H]2C(=O)N(C)C(=O)[C@@H]21 | -6 | 139 | 28 | -1 | 96 | -16
CCOC(=O)c1c(-c2ccccc2)oc2cc(CN(C)C)c(O)c(CN(C)C)c12 | 9 | 156 | -16 | 49* | 103 | 1
C=CCC[C@H](Cc1ccc(F)cc1)C(=O)OC[C@@H](Cc1c[nH]c2ccccc12)NC(=O)[C@@H](CC=C)CC(=O)N[C@@H](CO)Cc1ccccc1 | 10 | 427 | 11 | -5 | 94 | 28
COc1ccc(/C=C2\C(=O)NCC(=O)N2C)cc1 | -4 | 170 | -11 | 14* | 497 | -202
CCN(C(=O)COC(=O)c1cc(Cl)ccc1OC)c1c(N)n(Cc2ccccc2)c(=O)[nH]c1=O | -1 | 331 | -13 | 39* | 101 | -38
CC(=O)NC(Cc1cccc(C)c1)C(=O)NC1CCN(S(=O)(=O)c2ccccc2)CC1 (stereo not drawn) | -1 | 385 | -28 | 13* | 97 | -5
COc1ccc2c(c1)c(=O)oc1cc3occ(C(C)(C)C)c3cc12 | -7 | 427 | 1 | 12* | 84 | -2
CC(OC(=O)Cn1c(C(F)(F)F)nc2ccccc21)C(=O)N1CCCc2ccccc21 (stereo not drawn) | 2 | 256 | 1 | 26* | 102 | -9
CCOC(=O)C1(Cc2ccccc2)CCN(Cc2cccn2-c2nccs2)CC1 | 1 | 224 | -1 | 14* | 108 | 0
O=C(NCc1cccnc1)c1sc2ccccc2c1Cl | 7 | 362 | -15 | -3 | 124 | 7
COc1ccc(C(=O)CSc2nccn2C)cc1 | -1 | 173 | -3 | -1 | 101 | 30
CCc1nnc(NC(=O)c2cccc(S(=O)(=O)N3CCN(C)CC3)c2)s1 | . | . | . | . | 103 | .
Cc1ccc(/C(O)=C/c2nc3cc(C)ccc3oc2=O)cc1 | 5 | 356 | -13 | 26* | 99 | -1
SMILES | HDAC3 inhib | T cell HTS | GASC-1 inh | LANA-H2B inh | DSG3 Ab inh | Arr AP2 block
CCOC(=O)c1c(-c2ccccc2)oc2ccc(O)cc12 | -7 | 186 | -4 | -5 | 86 | -8
CCCNC(=O)COC(=O)c1cc(C)nc2ccccc12 | -3 | 730 | 21 | 5 | 104 | 12
Cc1[nH]c(SCC(=O)c2c(N)n(C)c(=O)n(C)c2=O)nc1Cc1ccccc1 | 1 | 380 | 1 | -4 | 97 | 14
CCOc1ccc2nc(N/C(N)=N/C(=S)Nc3ccc(C)c(C)c3)nc(C)c2c1 | 9 | i | 4 | -1 | 91 | 7
CCOC(=O)c1ccc(Nc2ccc(-c3ccc(OC)c(OC)c3)nn2)cc1 | -3 | 403 | -3 | -6 | 86* | 12
Cc1ccccc1N=C1N=C(N)c2ccccc21 | . | 291 | 60* | . | 89 | 1
COc1ccc(-c2cc(=O)oc3cc(OCC(=O)NCCN4CCOCC4)ccc23)cc1 | 10 | 257 | -8 | 16* | 126 | 8
COc1cccc(NC(=O)CN(C)C(=O)CCNC(=O)c2ccccc2OC)c1 | . | . | . | . | 100 | 30
Cc1cc(-n2cnnn2)cc(C)c1S(=O)(=O)N(C)c1ccccc1 | -1 | 287 | 9 | 2 | . | -3
Cc1ccccc1NC(=O)Cc1c[nH]c2ccccc12 | -12 | 487 | 11 | 2 | 111 | 23
CCOC(=O)C1CCN(C(=O)CN2C(=O)c3ccccc3S2(=O)=O)CC1 | . | 0.0* | -8 | . | 98 | 4
CCc1nn(CC(=O)N2CCCCCC2)c(=O)c2cc3ccccc3n12 | -4 | 163 | 14 | -2 | 101 | 36
Cc1cc(Oc2ccccc2F)nc(NCc2ccccc2)n1 | . | . | 22 | . | -3.2* | -1
Nc1ccccc1C(=O)NNC1=C(C(=O)C(F)(F)F)CCC1 | 46* | 334 | 3 | 0 | 100 | 7
COc1ccc(N2CC(C(=O)Nc3ccc(S(=O)(=O)N4CCCC4)cc3)CC2=O)cc1 (stereo not drawn) | -3 | 200 | -23 | 4 | 31* | 33
COc1ccc(NC(=O)C2CCCN(c3nn4c(=O)cc(C)nc4s3)C2)c(OC)c1 (stereo not drawn) | 3 | 477 | 1 | 11* | 120 | 0
CCn1c(SCC(=O)n2c(C)c(C)c3ccccc32)nnc1-c1ccco1 | 0 | 296 | -1 | -4 | 79* | 2
CCc1cccc(OCCCCNCCCOC)c1 | -1 | 456 | -4 | -1 | 82 | 25
O=C(Nc1ccc(N2CCCC2)cc1)c1cc(Cl)ccc1Cl | 10 | 227 | 14 | -8 | 71* | -3
CN(CC(=O)Nc1ccc(F)c(F)c1F)C(=O)c1n[nH]c(=O)c2ccccc12 | -3 | 174 | 7 | 3 | 106 | 1
